Assay results from PMC6698915 (Cancer chemotherapy and pharmacology, 2015).
“Also recorded” adds a separate entry of the source.

Key:
PTEN-deficient tumor = conditions: buparlisib plus cisplatin; cited from earlier work
advanced solid tumors = assay: Antitumor efficacy; type: in vivo, human
How it was run: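 Open-label single-centre 3+3 trial in advanced solid tumors. Oral PI3K-inhibitor test compound was given at 50, 80 or 100 mg/day continuously. […] Imaging after each even-numbered cycle; best response per RECIST. FFPE tumor PTEN IHC scored 0/1+/2+.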

[1] = system: patients with advanced solid tumors; conditions: cited from earlier work
[2] = 25 patients measurable by RECIST, both groups

Nc1cc(C(F)(F)F)c(-c2cc(N3CCOCC3)nc(N3CCOCC3)n2)cn1 [buparlisib]
effect of combination in PTEN-deficient xenograft (PTEN-deficient tumor): synthetic lethality was achieved
best response: confirmed partial response (PR) (advanced solid tumors; [2]): four
best response: progression of disease (advanced solid tumors; [2]): three
confirmed objective response rate (advanced solid tumors; 25 patients with measurable disease, Groups 1 and 2 (1 CR, 4 PRs; 5/25)): 20%
patients with reductions in measurable disease of at least 20 % and/or at least six cycles (advanced solid tumors; of patients who completed at least one cycle (18/25)): 72%
patients with reductions in measurable disease of at least 20 % and/or at least six cycles (advanced solid tumors; of patients who received any study treatment (18/30)): 60%
duration of disease control (advanced solid tumors; one person, metastatic parotid carcinoma to bone, loss of PTEN expression, Group 2): approximately 20 months
alkaline phosphatase nadir (advanced solid tumors; same parotid carcinoma patient, baseline 236, normal range 45–129 U/L): 80 U/L
outcome in patients with loss of PTEN expression (advanced solid tumors; three patients, PTEN IHC score = 0): all derived clinical benefit from treatment; also recorded: experienced objective radiographic tumor reductions or clinical benefit
maximum tolerated dose (MTD) of buparlisib monotherapy [1]: 100 mg/day
most common adverse events ([1]; monotherapy, 83 patients, dose escalation and expansion): decreased appetite, diarrhea, nausea, hyperglycemia, and rash
patients with radiographic responses ([1]; monotherapy, among 83 patients, one confirmed, three unconfirmed): Four
